In general, GI50 refers to the concentration giving 50% growth inhibition.

The results in this text go back to ChEMBL document CHEMBL1765004 (2011).

One assay concerns A498. The assay can be described thus: Anticancer activity against human A498 cells. The class given is functional. An outline of the steps:
(§1)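 NCI-DTP 60 cell line screen; GI50 values supplied by NCI-DTP. HCT-116 GI50 for some entries determined instead by a separate group (Henry Ford Hospital). Compounds failing initial single-dose testing at 10 μM (<25% growth inhibition) were not taken to five-dose testing.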

In assay [1] the test system is HCT-116. The assay can be described thus: Antimicrofilament activity in human HCT116 cells assessed as loss of microfilament at 0.05 uM by rhodamine-phalloidin staining. The class given is functional, cell-based.
The subject of the next assay is PC-3. The assay can be described thus: Growth inhibition against human PC3 cells assessed as disruption of actin cytoskeleton. The assay is classed as functional.
Assay [2] in a line: Growth inhibition against human TSU-Pr1 cells assessed as disruption of actin cytoskeleton. The class given is functional.
A further assay relates to NCI-H522. The assay can be described thus: Anticancer activity against human NCI-H522 cells. The assay is classed as functional. An outline of the steps: as §1
For assay [3], the system named is HCT-116. The assay can be described thus: Antimicrofilament activity in human HCT116 cells assessed as total loss of microfilament network at 0.5 uM by rhodamine-phalloidin staining. The assay is classed as functional, cell-based.
Another assay deals with LNCaP. The experiment in a line: Growth inhibition against human LNCAP cells assessed as disruption of actin cytoskeleton. The assay is classed as functional.
Another assay has as its system LOX IMVI. The assay can be described thus: Anticancer activity against human LOXIMVI cells. The class given is functional. An outline of the steps: as §1
In assay [4] the test system is HCT-116. The assay can be described thus: Antimicrofilament activity in human HCT116 cells assessed as total loss of microfilament network at 5 uM by rhodamine-phalloidin staining. The class given is functional, cell-based.
In assay [5] the test system is HCT-116. The assay can be described thus: Cytotoxicity against human HCT116 cells assessed as time required to kill 90% of tumor cells at 0.004 uM by clonogenic assay. The assay is classed as functional. In short, it runs like this:
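Clonogenic assay: HCT-116 seeded at 200–20 000 cells per 60 mm dish in RPMI + 10% FBS. Drug was given at 1 mg/mL and 10-fold dilutions for 2 h or 24 h, then replaced with drug-free medium, or given continuously. After 7 days colonies were stained with methylene blue and those of ≥50 cells counted, normalized to untreated control. Repeats spanned 100–0.1% survival; endpoint was 90% kill.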

The subject of assay [6] is HCT-116. The experiment in a line: Antimicrofilament activity in human HCT116 cells assessed as total loss of microfilament network at 1 uM by rhodamine-phalloidin staining. The class given is functional, cell-based.
The test system of assay [7] is HCT-116. The experiment in a line: Antimicrofilament activity in human HCT116 cells assessed as loss of microfilament at 0.01 uM by rhodamine-phalloidin staining. The assay is classed as functional, cell-based.
In assay [8] the test system is HCT-116. The assay can be described thus: Antimicrofilament activity in human HCT116 cells assessed as complete loss of microfilament network at 0.5 uM to 5 uM by rhodamine-phalloidin staining.
The next assay has as its system U-251. The assay can be described thus: Anticancer activity against human U251 cells. The class given is functional. In short, it runs like this: as §1
Another assay has as its system DU-145. The experiment in a line: Anticancer activity against human DU145 cells. The assay is classed as functional. In short, it runs like this: as §1
Assay [9] has as its system HCT-116. The experiment in a line: Anticancer activity against human HCT116 cells. The assay is classed as functional. In short, it runs like this: as §1
The subject of assay [10] is HCT-116. The experiment in a line: Antimicrofilament activity in human HCT116 cells assessed as loss of microfilament at 0.1 uM by rhodamine-phalloidin staining. The class given is functional, cell-based.
For the next assay, the system named is IGROV-1. The assay can be described thus: Anticancer activity against human IGROV1 cells. The class given is functional. In short, it runs like this:
as §1

Another assay has as its system MDA-MB-231. The experiment in a line: Anticancer activity against human MDA-MB-231 cells. The class given is functional. In short, it runs like this: as §1

SMILES strings stand for the structures. Active and inactive are the calls of the source. The rule behind the calls is not given here.

Turning to `C/C1=C\[C@H](C)C[C@H](C)OC(=O)C[C@H](c2ccc(O)cc2)NC(=O)[C@@H](Cc2c(Br)[nH]c3ccccc23)N(C)C(=O)[C@H](C)NC(=O)[C@@H](C)C1` [JASPAMIDE], the concentration for 50% growth inhibition (GI50) was 0.03 µM in the assay with A498; 65 µM in the assay with PC-3; 170 µM in [2]; 0.03 µM in the assay on NCI-H522; 41 µM in the assay on LNCaP; 0.01 µM in the assay with LOX IMVI. The concentration for 50% growth inhibition (GI50) in the assay with U-251 is 0.07 µM; with DU-145, 0.03 µM; with HCT-116 [9] it was 0.04 µM; in the assay on IGROV-1, 0.02 µM; in the assay on MDA-MB-231, 0.01 µM. In addition, the outcome with HCT-116 [1], in the assay on HCT-116 [7] and in the assay with HCT-116 [10] was inactive. Moreover, the result with HCT-116 [3], with HCT-116 [4], with HCT-116 [6] and with HCT-116 [8] was Active. Further, the Time in the assay with HCT-116 [5] worked out at 7 days.
